Compounds with a hit are over-represented: about 2.4% of the library has one in this group of screens.
STEP inh = STEP phosphatase inhibitors, primary screen, biochemical, fluorescence intensity, uHTS. Tyrosine-protein phosphatase non-receptor type 5 (Homo sapiens), P54829. recombinant STEP, OMFP fluorogenic substrate. inhibition, % at 20 µM. 360,000 tested, 0.25% active;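 active = inhibition at 20 µM, scaled per plate between control wells, above about 37%, limit read from the data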;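 note: 0% = DMSO with enzyme and substrate and 100% = substrate only without enzyme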
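Test system: STEP tyrosine phosphatase / Reagent: OMFP at 25 µM / Doses: 20 µM, 1% DMSO / Read-out: percent inhibition scaled to no-enzyme and uninhibited-enzyme controls, plate-pattern corrected / Detection: FITC-channel fluorescence of OMFP product / Medium: Bis-Tris buffer pH 6.0, 2.5 mM DTT, 0.005% Tween 20 / Schedule: 20 min at room temperature, dark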
DNMT1 block = human DNMT1 methyltransferase inhibitors, primary screen, biochemical, molecular beacon, fluorescence, HinP1I cleavage, uHTS; 360,000 tested, 0.83% active; inhibition (reported as % activation of signal), % at 10 µM; in the data active = inhibition above about 50%
NadD block = inhibitors of S. aureus NadD, primary screen, biochemical, colorimetric, uHTS; Nicotinate-nucleotide adenylyltransferase NadD (Staphylococcus aureus N315); purified NadD enzyme, colorimetric absorbance read-out; inhibition, % at 20 µM; 360,000 tested, 0.78% active; AID 602399, 2012; in the data active = inhibition above about 26%
LMPTP inh = LMPTP phosphatase inhibitors, primary screen, biochemical, fluorescence intensity, uHTS; 360,000 tested, 0.22% active; recombinant LMPTP-A, OMFP fluorogenic substrate; Low molecular weight phosphotyrosine protein phosphatase (Homo sapiens), P24666; AID 651560, 2012; inhibition, % at 20 µM;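 active = compounds that cut the enzyme signal by at least half of the control window in the single-dose screen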;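 note: plate controls were DMSO wells with enzyme plus substrate for no effect and substrate without enzyme for full effect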
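Material: LMPTP-A; amount: 0.625 nM enzyme; doses: single 20 µM dose; times: reaction 50 min, room temperature, dark; technique: fluorescence intensity of OMFP turnover product; benchmarks: no-enzyme and uninhibited controls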
SUMO1 PPI mod = modulators of SUMO1 protein-protein interactions, primary screen, biochemical, uHTS | Small ubiquitin-related modifier 1 (Homo sapiens), P63165 | SUMO1 binding to a labelled peptide, TR-FRET, 1 h | inhibition, % at 20 µM | 360,000 tested, 0.33% active | AID 602429, 2012; in the data active = inhibition above about 37%
Scp1 inh = Scp-1 phosphatase inhibitors, primary screen, biochemical, colorimetric, uHTS; inhibition, % at 20 µM; Carboxy-terminal domain RNA polymerase II polypeptide A small phosphatase 1 (Homo …; 340,000 tested, 0.88% active; Recombinant Scp1, phosphopeptide, malachite green phosphate absorbance; AID 493091, 2011;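 active = inhibition above about 50% at 20 µM, limit read from the data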;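 note: plate controls were DMSO wells with enzyme for no effect and wells lacking enzyme for full effect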
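assay system = SCP-1 phosphatase catalytic domain, residues 76-261 | buffer or medium = 50 mM Tris acetate pH 5.5, 0.005% Tween-20, 10 mM MgCl2 | incubation = enzyme reaction 45 min at room temperature, colour 5 min, stabilisation 30 min | signal = Phosphate-binding colour reagent, absorbance read at 630 nm | measure = % inhibition at 20 µM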
DNMT1 confirm = DNMT1 methyltransferase inhibitor retest, confirmation, biochemical, molecular beacon, fluorescence, single concentration. shares compounds with DNMT1 block. DNMT1 molecular beacon HinP1I cleavage. inhibition, % at 10 µM. 2,300 tested, 8% active;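 active = average inhibition of at least 30% in the single-concentration confirmation test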
Beacon interf = beacon fluorescence artifact counter-screen | shares compounds with DNMT1 block | DNMT1 molecular beacon spectral interference counterscreen, fluorescence 485/520 | activation (fluorescence interference), % at 10 µM | 2,300 tested, 1% active | AID 602387;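 active = activation of at least 30% at 10 µM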;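 note: DNMT1 catalytic domain with a HinP1I cleavage step and a FAM/dabcyl DNA beacon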
* = called active by the depositor.

Oc1ccc(/C=N/N2CCN(C3c4ccccc4-c4ccccc43)CC2)c(O)c1 was read as STEP inh 0, DNMT1 block -16, NadD block 11, LMPTP inh 3, SUMO1 PPI mod -4 and Scp1 inh -3.
O=S1(=O)Nc2c(ccc3cccnc23)-c2ccccc21 was read as STEP inh -2, DNMT1 block 1, NadD block 5, LMPTP inh 0, SUMO1 PPI mod -19 and Scp1 inh -3.
O=C(Nc1cnn(C23CC4CC(CC(C4)C2)C3)c1)c1cnn2c(C(F)(F)F)cc(-c3ccco3)nc12 was read as STEP inh 8, DNMT1 block 58*, NadD block 4, LMPTP inh 3, SUMO1 PPI mod 0, Scp1 inh 9, DNMT1 confirm -2 and Beacon interf -2.
`COc1ccc(CCNc2ccc(C(CC(N)=O)NC(=O)Cc3ccc(Br)cc3)cc2[N+](=O)[O-])cc1` (stereo unspecified) gave STEP inh 5, DNMT1 block 55*, NadD block -1, LMPTP inh 1, SUMO1 PPI mod -9, Scp1 inh -6, DNMT1 confirm -1 and Beacon interf -4.
For COC(=O)C1=C(O)/C(=C\c2ccc(CNS(=O)(=O)c3ccc(Cl)cc3)o2)N=C1C the results were STEP inh 4, DNMT1 block 25, NadD block 10, LMPTP inh 2, SUMO1 PPI mod 15 and Scp1 inh 11.
`CN(Cc1ccccc1F)C(=O)CN1CCN(S(=O)(=O)c2ccc3c(c2)OCCCO3)CC1` gave STEP inh -3, DNMT1 block 0, NadD block -1, LMPTP inh 0, SUMO1 PPI mod 4 and Scp1 inh -8.
For CCOC(=O)CNC(=O)CSc1nnc(-c2ccncc2)n1-c1ccc(Cl)cc1 the results were STEP inh 1, DNMT1 block -1, NadD block -5, LMPTP inh 0, SUMO1 PPI mod 0 and Scp1 inh 0.
For Cc1ccc(-c2nn(CC(=O)NCc3cc(-c4nn(C)c(=O)c5ccccc45)ccc3C)c(=O)c3ccccc23)cc1 the results were STEP inh 7, DNMT1 block 57*, NadD block 7, LMPTP inh 22, SUMO1 PPI mod 0, Scp1 inh 4, DNMT1 confirm 0 and Beacon interf -5.
`CCOC(=O)c1[nH]c(C=O)c(C(=O)OCC)c1C` gave STEP inh 3, DNMT1 block 5, NadD block -5, LMPTP inh 2, SUMO1 PPI mod -1 and Scp1 inh -8.
O=C(Nc1ccc(N2CCN(Cc3ccccc3)CC2)cc1)c1ccccc1[N+](=O)[O-] was read as STEP inh -2, DNMT1 block -4, NadD block -2, LMPTP inh -1, SUMO1 PPI mod -6 and Scp1 inh 11.
`CCOc1ccc(CCN2C(=O)C(=O)N([C@@H](CC(C)C)CN3CCC[C@@H]3CN3C(=O)C(=O)NC[C@@H]3Cc3ccccc3)C[C@@H]2CC(C)C)cc1` gave STEP inh 1, DNMT1 block 5, NadD block 14, LMPTP inh 1, SUMO1 PPI mod 6 and Scp1 inh 10.
For CCC(=O)c1ccc(OCc2cn(CC(=O)c3ccc(O)cc3)nn2)cc1 the results were STEP inh 2, DNMT1 block 54*, NadD block 5, LMPTP inh 1, SUMO1 PPI mod 2, Scp1 inh -8, DNMT1 confirm 10 and Beacon interf -3.
COCC(=O)OCC(=O)N1N=C(c2ccc(Cl)cc2)CC1c1ccco1 (stereo unspecified) was read as STEP inh -3, DNMT1 block 4, NadD block -4, LMPTP inh -1, SUMO1 PPI mod -8 and Scp1 inh -4.
For CCCSc1nc2c(c(=O)[nH]c(=O)n2C)n1Cc1ccc(C)cc1 the results were STEP inh 1, DNMT1 block 54*, NadD block 1, LMPTP inh 0, SUMO1 PPI mod 1, Scp1 inh -2, DNMT1 confirm 0 and Beacon interf 1.
Screening Cc1ccc(NC(=O)c2nc[nH]c2C(=O)NCCCCCNC(=O)OC(C)(C)C)cc1 returned STEP inh -8, DNMT1 block -2, NadD block 9, LMPTP inh 1, SUMO1 PPI mod 6 and Scp1 inh -11.
O=C(C1=C(O)C(=O)N(Cc2ccco2)C1c1cccc(O)c1)c1ccco1 (stereo unspecified) was read as STEP inh 4, DNMT1 block 81*, NadD block 5, LMPTP inh 0, SUMO1 PPI mod 0, Scp1 inh -2, DNMT1 confirm 1 and Beacon interf 1.
For Nc1nnnn1/N=C/c1cc(Cl)cc(Cl)c1OCc1ccc(Cl)cc1Cl the results were STEP inh -1, DNMT1 block 59*, NadD block 5, LMPTP inh 1, SUMO1 PPI mod 1, Scp1 inh 4, DNMT1 confirm 2 and Beacon interf 2.
Screening CC(=O)c1ccc(N2CCN(C(=O)Cc3n[nH]c(=O)c4ccccc34)CC2)cc1 returned STEP inh -1, DNMT1 block 66*, NadD block 4, LMPTP inh 0, SUMO1 PPI mod 0, Scp1 inh -3, DNMT1 confirm 1 and Beacon interf 1.
Screening C=CCOc1ccc(-c2n[nH]c(=S)o2)cc1 returned STEP inh 3, DNMT1 block 1, NadD block 4, LMPTP inh -1, SUMO1 PPI mod 7 and Scp1 inh -14.
Screening Cc1ccc(-c2[nH]ncc2/C=N/n2c(COc3ccccc3C)nc3ccccc3c2=O)cc1 returned STEP inh 3, DNMT1 block 70*, NadD block 11, LMPTP inh 0, SUMO1 PPI mod 2, Scp1 inh -4, DNMT1 confirm 0 and Beacon interf -2.
COc1ccc(C(=O)OCCc2ccc(O)cc2)cc1 was read as STEP inh -2, DNMT1 block -2, NadD block -4, LMPTP inh 0, SUMO1 PPI mod 0 and Scp1 inh 1.

High-throughput results: PubChem BioAssay, Sanford-Burnham Center for Chemical Genomics
